High-throughput results: PubChem, The Scripps Research Institute Molecular Screening Center
S1P4 ag: human S1P4 receptor agonism | O95977 | S1P4-expressing cell line, agonist reporter assay | activation, % at 4.98 µM | 0.35% of 220,000 active | AID 1509; in the data active means activation above about 11%;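 further: 0% = DMSO vehicle and 100% = reference agonist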
NPY-Y1 PAM-ag: potentiates or activates human NPY-Y1 receptor; activation, % at 3.6 µM; NPY-Y1 expressing cells, potentiator/agonist activation; AID 1304; 0.37% of 220,000 active; in the data active means activation above about 33%, passing the limit was not always enough;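 further: cells stimulated with NPY at EC10 then isoproterenol at EC100; 0% = low agonist plus stimulus and 100% = saturating agonist plus stimulus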
Target sequence (P25929 whole entry, looked up): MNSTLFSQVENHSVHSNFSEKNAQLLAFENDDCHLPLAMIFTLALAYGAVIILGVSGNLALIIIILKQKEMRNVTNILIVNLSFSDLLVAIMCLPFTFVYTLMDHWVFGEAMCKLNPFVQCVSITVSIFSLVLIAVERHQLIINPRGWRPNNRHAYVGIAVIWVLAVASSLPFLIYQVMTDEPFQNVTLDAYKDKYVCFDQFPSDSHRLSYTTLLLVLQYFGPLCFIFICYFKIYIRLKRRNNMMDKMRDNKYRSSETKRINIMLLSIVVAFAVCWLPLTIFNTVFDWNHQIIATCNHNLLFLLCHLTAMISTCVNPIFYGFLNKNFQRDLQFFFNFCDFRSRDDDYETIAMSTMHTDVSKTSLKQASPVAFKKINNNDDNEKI
S1P4 antagonist: blocks the human S1P4 receptor; O95977; S1P4-expressing cells, antagonist mode, reporter read-out; inhibition, % at 4.98 µM; 0.26% of 220,000 active; AID 1510; in the data active means inhibition above about 29%;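 further: 0% = wells stimulated with agonist and 100% = vehicle wells without agonist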
NPY Y2 blocker: blocks the human neuropeptide Y Y2 receptor. AID 793. inhibition, % at 2.7 µM. P49146. 0.99% of 140,000 active. NPY-Y2 expressing cells, antagonist mode;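 further: 0% = vehicle with agonist challenge and 100% = reference antagonist with challenge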
NPY2 pot ag: human NPY-Y2 potentiation or agonism, primary screen. cells expressing NPY-Y2, potentiator/agonist read-out. activation, % at 3.6 µM. 0.45% of 220,000 active; in the data active means activation above about 27%;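 further: cells stimulated with NPY near EC25 plus isoproterenol at EC100; 0% = vehicle plus submaximal agonist and 100% = vehicle plus saturating agonist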
NPY Y1 blocker: antagonists of human neuropeptide Y receptor Y1 | P25929 | HEK293-CNG Y1 cells, membrane potential fluorescence; NPY at EC95, then isoproterenol | inhibition, % at 3.6 µM | 1% of 200,000 active | AID 1040;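 active means inhibition above the campaign mean inhibition of all tested compounds plus 3 SD, cut at about 20% in these data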;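 further: 0% = DMSO wells given NPY plus isoproterenol and 100% = isoproterenol alone without NPY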
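Material: HEK293 Y1/CNG channel cell line; also added: NPY (25 nM), isoproterenol (1 µM), Ro 20-1724 (25 µM); doses: one concentration, 3.6 µM, in 0.4% DMSO; schedule: compound incubation 1 h at room temperature, readout 45 min post-stimulation; technique: membrane potential fluorescence; measure: fluorescence ratio normalized to % inhibition between controls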
NPY1 antag conf: confirmation of human neuropeptide Y receptor Y1 antagonists | shares compounds with NPY Y1 blocker | 21% of 1,200 active | HEK293-CNG NPY-Y1, membrane potential fluorescence, cAMP; NPY challenge against isoproterenol-raised cAMP | inhibition, % at 3.6 µM; in the data active means inhibition above about 20%;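 further: 0% = vehicle with agonist plus stimulus and 100% = stimulus alone without agonist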
NPY-Y2 antag ct: antagonizes human NPY-Y2, counter-screen to NPY-Y1 antagonists. shares compounds with NPY Y1 blocker. HEK293 NPY-Y2 CNG membrane potential fluorescence, antagonism; cells given NPY, then isoproterenol. inhibition, % at 3.6 µM. 28% of 1,200 active. AID 1255;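 further: 0% = DMSO with agonist challenge and 100% = reference antagonist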
Numbers without * were called inactive; x = not tested or not shown. Compounds with a hit are over-represented: about 2.4% of the library has one in this group of screens. Unless noted, no stated cut-off is given here; in the data, active means inhibition above about 17%; inactive means the rest.

SMILES | S1P4 ag | NPY-Y1 PAM-ag | S1P4 antagonist | NPY Y2 blocker | NPY2 pot ag | NPY Y1 blocker | NPY1 antag conf | NPY-Y2 antag ct
CC(C)c1ccc(C2CC(=O)c3cnc(N4CCc5ccccc5C4)nc3C2)cc1 (configuration not stated) | -1 | 11 | -11 | 2 | 7 | -3 | x | x
CC1CCCCC1NC(=O)CN1C(=O)CSc2cc(S(=O)(=O)N3CCCCCC3)ccc21 (configuration not stated) | 1 | -34 | 12 | 16 | -11 | 31* | 6 | 6
Clc1ccc(SCCOCCN2CCc3ccccc3C2)cc1 | 0 | -23 | 9 | x | -5 | 23* | 15 | 12
O=C(NCc1ccco1)C(c1ccccc1)N(C(=O)Cc1cccs1)c1ccccc1F (configuration not stated) | 0 | 7 | 10 | 13 | -1 | 22* | 2 | 3
COc1ccc(CC(=O)NC(C)c2nnc(SCC(=O)Nc3ccccc3)n2C)cc1 (configuration not stated) | 0 | 3 | 17 | x | -6 | -4 | x | x
CCCCCCC(=O)Nc1nc(C)c(-c2csc(Nc3ccccc3OC)n2)s1 | -1 | 5 | -7 | 12 | 3 | 32* | 10 | 6
COc1ccc(OC)c(C2=Nn3c(nnc3-c3cc(OC)c(OC)c(OC)c3)SC2)c1 | 0 | -34 | -20 | 6 | -14 | 27* | 24* | 29*
Cc1cc2c3ccccc3ncn2n1 | -1 | 1 | -1 | x | -25 | x | x | x
NNC(=S)NCc1ccccc1 | 1 | 15 | 0 | x | 8 | x | x | x
O=C(NCc1cccs1)C1CC(c2ccc(Cl)c(Cl)c2)=NO1 (configuration not stated) | 1 | -18 | -10 | x | -35 | 24* | 18 | 29*
CCN(CC)CCOC(=O)/C=C/c1ccccc1OC | 3 | 16 | 10 | 1 | 10 | 21* | -1 | 2
O=c1c2ccccc2nc(-c2ccc(Br)cc2)n1Cc1ccccc1 | 1 | -86 | -29 | 5 | -33 | 24* | 21* | 32*
Cc1ccc([N+](=O)[O-])cc1NC(=O)Nc1cccc(F)c1 | 0 | 33 | -1 | x | 19 | x | x | x
CC1(C)Cc2nc(-c3ccccc3)nc(SCC(O)CO)c2CO1 (configuration not stated) | 0 | -7 | 5 | x | 10 | x | x | x
O=C(N/N=C/c1ccc(Br)s1)c1c[nH]c2ccccc12 | 1 | 8 | -9 | 3 | -6 | 20* | 0 | 0
N#Cc1ccc(CSc2nnc(-c3ccncc3)o2)cc1 | -2 | 1 | -8 | x | 6 | 5 | x | x
Cc1ccc(C(=O)N(CC#N)CC#N)cc1C | 0 | 4 | -15 | x | 12 | 2 | x | x
CC(CC(=O)Nc1ccncc1)c1ccccc1 (configuration not stated) | 3 | 11 | -8 | 4 | 9 | -6 | x | x
Cc1nn(-c2ccccc2)c(N)c1C1(O)C(=O)Nc2ccccc21 (configuration not stated) | 0 | 12 | 11 | x | 6 | x | x | x
CCCn1c(C(=O)OC)cc2c1ccn2-c1ccc(F)cc1 | 0 | -18 | -3 | 9 | -16 | 55* | 18 | 16
OCCNCc1cc(Br)ccc1OCc1ccc(Cl)cc1 | 0 | -8 | -1 | 12 | -5 | 24* | 8 | 13
CCCCOc1ccccc1C1CC(=O)NC2=C1C(=O)CCC2 (configuration not stated) | -1 | -13 | -1 | 3 | -8 | 44* | 10 | 21*
CCC(C)(C)n1nnnc1CN(Cc1ccco1)Cc1cc2cc3c(cc2[nH]c1=O)OCO3 | 1 | -27 | 14 | 4 | 1 | 4 | x | x
Cc1[nH]n(-c2ccccc2)c(=O)c1/C=N/O | 1 | 6 | -21 | 5 | -15 | 58* | 1 | 3
O=C(Nc1cccnc1Cl)c1ccc(=O)oc1 | 1 | -2 | -14 | x | 8 | x | x | x
SMILES | S1P4 ag | NPY-Y1 PAM-ag | S1P4 antagonist | NPY Y2 blocker | NPY2 pot ag | NPY Y1 blocker | NPY1 antag conf | NPY-Y2 antag ct
CC(=O)Nc1ccc(OCC(O)CNC2CCCC2)cc1 (configuration not stated) | 2 | -5 | -11 | 1 | -3 | 4 | x | x
C=CCN=c1scc(-c2ccccc2)n1/N=C/c1ccccn1 | 3 | 18 | -11 | 7 | 11 | 3 | x | x
CCCC(=O)Nc1ccc2c(c1)nc(CCN1CCCCC1)n2C | 5 | 14 | 9 | x | 5 | x | x | x
COC(=O)c1ccc(COC(=O)CNC(=O)c2ccc(-c3ccccc3)cc2)cc1 | 0 | -7 | -20 | 4 | -7 | 21* | -2 | 2
C=CCN1CC(C(=O)N2CCC(Cc3ccc(Cl)cc3)(C(=O)OCC)CC2)CC1=O (configuration not stated) | 0 | 2 | 4 | x | -16 | x | x | x
O=C(c1ccccc1)c1ccc(OCC(O)CN2CCN(Cc3ccccc3)CC2)cc1 (configuration not stated) | 0 | -49 | 8 | 4 | -7 | 3 | x | x
O=C(NCc1nc(-c2ccccc2)no1)c1ccc2c(c1)OCO2 | 0 | -34 | -11 | 6 | -3 | 22* | 13 | 10
O=c1[nH]nc(CNc2ccc(Cl)cc2Cl)c2ccccc12 | 1 | -35 | -7 | x | -13 | 24* | 16 | 25*
Cc1nn(-c2ccccc2)c2sc(C(=O)O)cc12 | 1 | -52 | -21 | 13 | -19 | 25* | 22* | 15
O=C1CN(C(=O)COC(=O)c2ccc[n+]([O-])c2)c2ccccc2N1 | 0 | 7 | -8 | x | 6 | 1 | x | x
CC(C)(C)OC(=O)COc1cc(O)c2c(=O)cc(-c3ccccc3)oc2c1 | 0 | 9 | -5 | 16 | 1 | 0 | x | x
COc1ccccc1NC(=O)COC(=O)/C=C/c1ccc2c(c1)OCO2 | -3 | -29 | -3 | x | -49 | 27* | 11 | 7
O=C(N/N=C/c1ccco1)c1ccc(OCc2ccccc2)cc1 | -1 | 5 | 7 | x | -3 | x | x | x
CC1=NC(C#N)=C(C#N)NC(C)(C)C1 | 0 | 11 | -1 | x | -3 | 2 | x | x
CN1CCN(C2=C(NS(=O)(=O)c3cccs3)C(=O)c3ccccc3C2=O)CC1 | 2 | -2 | -3 | x | -27 | x | x | x
COc1ccc(C2=NOC(C(=O)NCc3ccccc3)C2)cc1 (configuration not stated) | 0 | -18 | -25 | 8 | -12 | 29* | 13 | 19*
Cn1c2ccccc2c2cnn(CC(=O)O)c(=O)c21 | 1 | -48 | 4 | 12 | -40 | 26* | 7 | 7
